This excerpt belongs to a sample that is enriched for hits.
UPR CHOP act = activators of apoptotic CHOP UPR arm, primary screen, cell-based, CHO-CHOP luciferase reporter, luminescence, uHTS; UPR activation; percent of tunicamycin response over DMSO baseline; activation, % at 10 µM; actives 0.34% (n = 330,000); AID 449763, 2010;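 active = at 10 µM dose, activation of 40% or more, normalized to positive control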;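 note: 100% = tunicamycin at 10 µg/mL and 0% = DMSO alone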
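measured by = luciferase luminescence | assay system = CHO-CHOP cells, stable luciferase reporter of PERK-eIF2a-CHOP signalling | amount = 500 reporter cells seeded per well | timing = 6 h compound exposure at 37 °C after overnight seeding | controls = positive tunicamycin 10 µg/mL, negative DMSO alone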
XBP1 UPR activ = activators of adaptive XBP1 UPR arm, primary screen, cell-based, CHO-XBP1 luciferase reporter, luminescence, uHTS. IRE1-XBP1 UPR activation; percent of tunicamycin response, DMSO as zero. activation, % at 20 µM. actives 0.33% (n = 330,000). AID 463104, 2010;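 active = versus positive control, 20 µM dose yields 30% or more activation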;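 note: 100% = tunicamycin at 10 µg/mL and 0% = DMSO only wells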
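incubation = overnight seeding at 37 °C, 6 h compound treatment at 37 °C | assay system = CHO-XBP1 cells stably carrying IRE1-XBP1-driven luciferase reporter | input = 1000 cells per well | detection = luciferase luminescence | dosing = single point, 20 µM final compound, 1% DMSO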
Jurkat NFkB inh = inhibitors of induced NF-kB luciferase reporter, primary screen, TCR NF-kB activation inhibitor project, cell-based, luminescence, uHTS | Jurkat, PMA/ionomycin-induced NF-kB luciferase reporter | inhibition, % at 4 µM | actives 0.53% (n = 330,000) | AID 435003, 2010; in the data active = inhibition above about 50%
CHOP inhibitor = inhibitors of CHOP promoter induction, primary screen, cell-based, unfolded protein response, luciferase reporter; AID 2732, 2010; CHO-K1 CHOP-promoter luciferase, tunicamycin-induced, 15-18 h; inhibition, % at 10 µM; actives 3.8% (n = 220,000);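 active = compounds that reduced the stress-induced luciferase reporter signal by more than about 70% of percent inhibition, limit read from the data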;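 note: 0% = tunicamycin plus vehicle and 100% = wells without tunicamycin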
697 NFkB inh = inhibitors of PMA/ionomycin-induced NF-kB reporter, 697 cells, primary screen, B-cell NF-kB inhibitor project, cell-based, luminescence, uHTS. 697 B-cell NF-kB luciferase reporter, 16 h. inhibition, % at 4 µM. actives 0.33% (n = 330,000). AID 435022, 2010; in the data active = inhibition above about 35%
Starred values were filed as active, the others as inactive; · = not tested or not shown.

SMILES | UPR CHOP act | XBP1 UPR activ | Jurkat NFkB inh | CHOP inhibitor | 697 NFkB inh
CCN(CC(=O)Nc1ccccc1C(F)(F)F)C(=O)CCc1c(C)[nH]c(=O)c(C#N)c1C | 1 | 2 | 2 | · | 3
COc1ccc(Nc2nc(OC)nc(N3CCN(c4ccc(OC)cc4)CC3)n2)cc1 | · | · | · | 77* | ·
Cc1cccc2sc(NC(=O)C3CCCN(S(=O)(=O)c4cccc5nonc45)C3)nc12 (centres undefined) | 0 | -4 | 3 | 81* | 2
CC1(C)Cc2c(sc3nc(N/N=C/c4ccccc4)[nH]c(=O)c23)CO1 | 3 | 11 | -27 | 81* | -27
Cc1ccc(NC(=O)c2ccc(F)cc2F)cc1 | 5 | -3 | -132 | · | -150
Cc1cc(CC(C)C)n(-c2nc3ccccc3c(=O)n2OCc2ccccc2)n1 | 1 | 0 | -15 | 74* | -20
O=C(NCCN1C(=O)S/C(=C\c2ccc(Cl)c(Cl)c2)C1=O)c1ccc2c(c1)C(=O)N(Cc1ccncc1)C2=O | 7 | 3 | 5 | 88* | -29
O=C(Oc1nsnc1N1CCOCC1)N1CCOCC1 | -2 | -1 | 20 | 71* | 15
CCOC(=O)c1c(NC(=O)CN2C(=O)NC3(CCC(C)CC3)C2=O)sc(C)c1-c1ccc(C)cc1 (centres undefined) | 3 | 8 | -11 | 82* | 6
CC(C)(C)c1ccc(C(=O)NNC(=S)NC(=O)c2cccnc2)cc1 | 6 | 9 | -39 | · | -20
Cn1nccc1C(=O)NC(=S)Nc1sc2c(c1C#N)CCCCC2 | 1 | 6 | -34 | 91* | -68
Cc1cc(NC(=O)Cn2nnc3sc4c(c3c2=O)CCC(C(C)(C)C)C4)no1 (centres undefined) | 2 | 2 | 7 | 81* | 12
Cc1ccc(C(=O)Nc2ccc(CC(=O)O)cc2)o1 | -2 | -2 | 6 | 34 | 6
CNS(=O)(=O)c1cc(NC(=O)c2cncn2-c2ccccc2)ccc1C | -1 | -1 | 2 | · | -6
O=C1C=C(O)c2cccc(O)c2C1=O | 1 | -1 | 15 | -11 | 13
CCOC(=O)C1=C(C)N=C2c3ccccc3C(=O)C2C1c1ccccc1 (centres undefined) | 5 | -3 | 6 | 24 | 10
O=C(CNS(=O)(=O)c1ccccc1)N/N=C/c1ccccc1[N+](=O)[O-] | -1 | 0 | -8 | · | 20
C/C=C/C1=CC(=O)C[C@H](c2ccc(OC)c(OC)c2)C1 | -2 | 0 | 10 | · | 20
CCCCCC(=O)N/N=C(\C)c1ccc(N2CCCCC2)cc1 | 1 | -1 | -3 | 76* | -18
Cc1ccc(N(C(=O)Cc2c[nH]c3ccccc23)C(C(=O)NC2CCCCC2)c2ccco2)cc1 (centres undefined) | 2 | 6 | -5 | 88* | 10
CCOC(=O)c1cc2sccc2n1Cc1ccccc1 | -1 | 0 | 0 | 80* | -2
NNc1ccc2c(C(F)(F)F)cc(C(F)(F)F)nc2n1 | -1 | -4 | 9 | -27 | 14
COC(=O)/C=c1/s/c(=C(/C#N)C(=O)N2CCCCC2)n(-c2ccccc2)c1=O | 2 | -3 | 12 | -8 | -26
COc1cc(OC)cc(C(=O)NCC(=O)NCC(c2ccco2)N2CCCCC2)c1 (centres undefined) | 0 | 0 | -2 | · | 20
O=C1Nc2ccc(Br)cc2C1(O)c1ccccc1 (centres undefined) | 1 | 1 | -22 | · | 0
CCn1c(=S)sc2c(=O)n(CC(=O)Nc3cc(OC)ccc3OC)c(C)nc21 | -2 | -2 | -2 | · | -1
COc1ccc2c(c1)Cc1sc(NC(=O)c3cccs3)nc1-2 | 5 | -1 | 8 | 74* | 16
Cc1ccc(/C=N/Nc2ccc(Cl)nn2)cc1 | 4 | 2 | -80 | 78* | -62

Screening results deposited in PubChem BioAssay by several laboratories.
